Laboratory results from ChEMBL document CHEMBL1129062, “6- and 7-substituted 2-[2'-(dimethylamino)ethyl]-1,2-dihydro-3H-dibenz[de,h] isoquinoline-1,3-diones: synthesis, nucleophilic displacements, antitumor activity, and quantitative structure-activity relationships” (J Med Chem, 1996).

Legend:
Tumor cell line = test: An average for IC50 values in the two solid tumor cell lines.; assay type: functional, cell-based
[1] = An average for IC50 values in the two solid tumor cell lines and sensitive L1210 leukemia cell line.; assay type: functional, cell-based
Rattus norvegicus = species: Rattus norvegicus; test: Cardiotoxicity by a neonatal rat heart myocyte assay; assay type: toxicity
Summary of the method: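 Neonatal rat heart myocytes exposed to drug for 1 h. Read-out is the ATP/protein ratio relative to untreated control myocytes. IC50 is the 1-h concentration that reduces this ratio to 50% of control.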

OVCAR-3 = test: Inhibitory activity against OVCAR-3 cell line; assay type: functional, cell-based; conditions: Homo sapiens
L1210 [2] = test: Inhibitory activity against sensitive L1210 cell lines; assay type: functional, cell-based; conditions: Mus musculus
UACC-375 = test: Inhibitory activity against […] cell line; assay type: functional, cell-based; conditions: Homo sapiens
[3] = Toxicity ratio determined by the quotient of IC50 values in the myocytes divided by the average value in the three tumor lines.; assay type: functional
Summary of the method: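 Ratio is the myocyte cardiotoxicity IC50 (1-h exposure, ATP/protein ratio versus untreated myocytes) divided by the mean IC50 in sensitive L1210 and the two human tumor lines, measured with continuous exposure.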

L1210 [4] = test: Inhibitory activity against resistant murine leukemia L1210 cell lines.; assay type: functional, cell-based; conditions: Mus musculus

Structure (SMILES)	IC50 (Tumor cell line) [nM]	IC50 [1] [nM]	IC50 (OVCAR-3) [nM]	IC50 (L1210 [2]) [nM]	IC50 (UACC-375) [nM]	IC50 (L1210 [4]) [nM]	IC50 (Rattus norvegicus) [nM]	Toxicity ratio [3]
CN(C)CCN1C(=O)c2ccc(Cl)c3cc4c(Cl)cccc4c(c23)C1=O	709	630	945	472	472	590	> 23600	>37
CN(C)CCN1C(=O)c2ccc(O)c3cc4ccccc4c(c23)C1=O	1930	1360	723	217	3130	145	> 24100	>18
CN(C)CCN1C(=O)c2ccc(S(C)(=O)=O)c3cc4ccccc4c(c23)C1=O	93	73	93	35	93	35	2320	32
CN(C)CCN1C(=O)c2ccc(N)c3cc4ccccc4c(c23)C1=O	109	74					1490	20
CSc1c2ccccc2c2c3c(cccc13)C(=O)N(CCN(C)C)C2=O	1060	2790	750	6250	1380	1220	> 50000	>18
CN(C)CCN1C(=O)c2cccc3c(Cl)c4ccccc4c(c23)C1=O	450	351	386	154	514	206	10800	31
CN(C)CCNc1ccc2c3c(c4cccc(Cl)c4cc13)C(=O)N(CCN(C)C)C2=O	103	69	176	2.9	29	6.8	3230	47
CCc1ccc2c3c(c4ccccc4cc13)C(=O)N(CCN(C)C)C2=O	522	409	522	183	522	235	7830	19

More lines, in order of falling IC50 (Tumor cell line), values ahead:

IC50 (Tumor cell line) [nM]	IC50 [1] [nM]	IC50 (OVCAR-3) [nM]	IC50 (L1210 [2]) [nM]	IC50 (UACC-375) [nM]	IC50 (L1210 [4]) [nM]	Structure (SMILES)	IC50 (Rattus norvegicus) [nM]	Toxicity ratio [3]
6680	4620	6080	486	7290	729	CC(=O)Nc1ccc2c3c(c4ccccc4cc13)C(=O)N(CCN(C)C)C2=O	12900	2.8
3660	2590	1180	472	6130	212	CN(C)CCN1C(=O)c2cccc3c(O)c4ccccc4c(c23)C1=O	> 24100	>9
2800	1880	267	53	5330	53	CNCCN1C(=O)c2ccc(Cl)c3cc4ccccc4c(c23)C1=O	7600	4
1860	1420	2880	524	839	524	CN(C)CCNc1c2ccccc2c2c3c(cccc13)C(=O)N(CCN(C)C)C2=O	291000	205
730	649	730	487	730	487	CC(=O)Nc1c2ccccc2c2c3c(cccc13)C(=O)N(CCN(C)C)C2=O	> 23600	>36
35	35	28	34	42	70	Cc1c2ccccc2c2c3c(cccc13)C(=O)N(CCN(C)C)C2=O	1680	49
34	24	19	6	48	48	CN(C)CCN1C(=O)c2ccc(NCCO)c3cc4ccccc4c(c23)C1=O	1210	50
